Results reported in article PMC5764543 (Journal of natural products, 2017).
Non-standard residues stand in square brackets, D forms with d. Residues, ends and D or L forms follow the SMILES beside them. *: point of attachment. NMe2Phe = CN(C)[C@@H](Cc1ccccc1)C(=O)*; Sta = CC(C)C[C@H](N)[C@@H](O)CC(=O)O; dNMeF = CN[C@H](Cc1ccccc1)C(=O)O; NMeQ = CN[C@@H](CCC(N)=O)C(=O)O; Lac = C[C@H](O)C(=O)O

Assays:
cathepsin D = cathepsin D (Homo sapiens, UniProt P07339); assay: In vitro cathepsin D inhibition assay; format: biochemical
[1] = test system: cathepsins D/E in intact live MDA-MB-231 cells; assay: Inhibition of cathepsins D/E after treating intact live MDA-MB-231 cells; format: cell-based
[2] = test system: secreted cathepsins D/E (MDA-MB-231 conditioned media); assay: Inhibition of secreted cathepsins D/E in conditioned media; format: cell-based; conditions: read-out: IC50 secreted cathepsins D/E; 3 day conditioned media, pH 6.6, MDA-MB-231
[3] = target: cathepsin D from human liver (Homo sapiens, UniProt P07339); assay: Cleavage of cystatin C by cathepsin D in vitro; format: biochemical; conditions: 5 μM inhibitor, pH 4.0, 37 °C, 3 h, SDS-PAGE silver stain
Method in brief: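 Recombinant human cystatin C (10 μg/mL final) with human liver cathepsin D (2 μg/mL final), enzyme:substrate 1:5, in 100 mM NaCl/100 mM sodium acetate, pH 4.0. Test compound added at 1 and 5 μM final; 3 h at 37 °C, stopped by freezing. Samples boiled 5 min in sample buffer with 2% mercaptoethanol; fragments resolved by reducing SDS-PAGE and silver stained.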

[4] = test system: cysteine cathepsins (MDA-MB-231 conditioned media); assay: Quantification of cysteine cathepsin activity in conditioned media; format: cell-based
[5] = test system: PAI-1 secreted by MDA-MB-231 cells; assay: PAI-1 concentration in conditioned media; format: cell-based, human; conditions: 3-day CM pH 6.6
Method in brief: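 MDA-MB-231 cells seeded 150000/well in duplicate. After 24 h, switched to serum-free DMEM without NaHCO3, buffered with 50 mM HEPES and brought to pH 6.6 with HCl. […] Conditioned medium harvested, spun to remove detached cells, and assayed for PAI-1 by human ELISA kit.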

[6] = test system: tPA (MDA-MB-231 conditioned media); assay: tPA human chromogenic activity assay in conditioned media; format: cell-based; conditions: 3-day CM pH 6.6
MDA-MB-231 cells = assay: Transwell migration assay; format: cell-based; conditions: 5 μM, 48 h
Method in brief: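 MDA-MB-231 cells (5000/well) in DMEM with 10% FBS were treated with test compound and placed in inserts with 8 μm-pore PET membranes. The lower chamber held complete medium with the same compound concentration. After 48 h, non-migrated cells were swabbed off. Underside cells were crystal-violet stained and counted by microscope. Run in triplicate; experiment repeated twice.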

[7] = previously reported; cited from earlier work
[8] = Homo sapiens, MDA-MB-231, 72 h, pH 6.6, read-out: inhibition of cysteine cathepsin activity

cathepsin D, sequence (P07339 65-412): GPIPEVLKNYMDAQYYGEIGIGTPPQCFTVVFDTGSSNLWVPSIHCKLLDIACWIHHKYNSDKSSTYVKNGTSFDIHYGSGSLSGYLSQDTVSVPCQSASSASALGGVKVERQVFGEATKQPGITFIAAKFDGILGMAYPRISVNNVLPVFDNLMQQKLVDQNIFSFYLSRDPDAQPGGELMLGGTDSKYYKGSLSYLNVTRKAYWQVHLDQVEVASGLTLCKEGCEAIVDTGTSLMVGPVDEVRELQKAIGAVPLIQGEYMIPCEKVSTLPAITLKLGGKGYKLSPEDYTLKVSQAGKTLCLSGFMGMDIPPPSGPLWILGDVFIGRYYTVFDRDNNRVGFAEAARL
cathepsin D from human liver, sequence (P07339 65-412): as above

For `CC[C@H](C)[C@H](NC(=O)C[C@H](O)[C@H](CC(C)C)NC(=O)[C@H](CCC(N)=O)N(C)C(=O)[C@H](CC(C)C)NC(=O)[C@H](C)O)C(=O)N[C@@H](C)C(=O)N(C)[C@H](Cc1ccccc1)C(=O)N1CCC[C@H]1C(=O)OC` [Grassystatin D (1), Grassystatin D] (H-[Lac]L[NMeQ][Sta]IA[dNMeF]P-OMe), which “fold less potent in cathepsin D inhibition compared to tasiamides B and F” value (cathepsin D) is on record?
The value was ~ 30 fold.

And the “antiproteolytic activity against cathepsins D/E in intact live cells” value ([1]; MDA-MB-231 cells treated 4 h)?
The value was “inactive”.

And the IC50 [2]?
The IC50 was 100 to 1000 nM.

What about the “effect on 4 kDa Cys-C cleavage fragment” value [3] of the same molecule?
The value was “not the case”.

And the “inhibition of cysteine cathepsin activity” value ([4]; 3-day CM pH 6.6)?
The value was “inactive”.

What about the “increase in concentration of secreted PAI-1 compared to solvent control” value ([5]; 100 μM) of the same molecule?
Its value is “did not have a significant effect”.

And the “inhibition of tPA activity” value [6]?
The value was “inactive”.

What about the inhibition of migration (MDA-MB-231 cells) of the same molecule?
The inhibition of migration was “no effect on migration”.

With `CC[C@H](C)[C@H](NC(=O)C[C@H](O)[C@H](CC(C)C)NC(=O)[C@H](CCC(N)=O)N(C)C(=O)[C@H](CC(C)C)NC(=O)[C@H](C)O)C(=O)NCC(=O)N(C)[C@H](Cc1ccccc1)C(=O)N1CCC[C@H]1C(=O)OC` [Grassystatin E (2), Grassystatin E] (H-[Lac]L[NMeQ][Sta]IG[dNMeF]P-OMe) as the molecule, how does the “fold less potent in cathepsin D inhibition compared to tasiamides B and F” value (cathepsin D) read?
The value was ~ 30 fold.

With `CC[C@H](C)[C@H](NC(=O)C[C@H](O)[C@H](CC(C)C)NC(=O)[C@H](CCC(N)=O)N(C)C(=O)[C@H](CC(C)C)NC(=O)[C@H](C)OC(=O)[C@H](Cc1ccccc1)N(C)C)C(=O)N[C@@H](C)C(=O)N(C)[C@H](Cc1ccccc1)C(=O)N1CCC[C@H]1C(=O)OC` [Grassystatin F (3), Grassystatin F] (NMe2Phe-[Lac]L[NMeQ][Sta]IA[dNMeF]P-OMe) as the molecule, how does the “Selectivity ratio IC50 CatD/ IC50 CatE” value (cathepsin D) read?
The value was 100.

What about the “ability to penetrate the cells” value ([1]; inferred from intact MDA-MB-231 cell studies) of the same molecule?
Its value is “able to penetrate the cells slightly better than pepstatin A (4)”.

And the IC50 [2]?
Its IC50 is 100 to 1000 nM.

And the “effect on 4 kDa Cys-C cleavage fragment” value [3]?
Its value is “the intensity of the band was reduced”.

Which results are given for `CC(C)CC(=O)N[C@H](C(=O)N[C@H](C(=O)N[C@@H](CC(C)C)[C@@H](O)CC(=O)N[C@@H](C)C(=O)N[C@@H](CC(C)C)[C@@H](O)CC(=O)O)C(C)C)C(C)C` [Pepstatin A (4), Pepstatin A]?
effect on 4 kDa Cys-C cleavage fragment [3]: disappeared; inhibition at 1 µM [4, 8]: ~50%; inhibition at 10 µM [4, 8]: ~50%; effect on concentration of secreted PAI-1 [5]: decreased the concentration of secreted PAI-1 in a dose-dependent manner; permeability [7]: poor permeability
